Only some compounds are listed: those with a hit (about 4.9% of all), similar ones and a draw of the others.
HSF-1 act: increases HSF-1 driven luciferase reporter signal; NIH3T3-HGL HSF-1 luciferase reporter, MG132, 8 h; 100% = twice DMSO control signal; AID 504408; activation, % at 9 µM; 300,000 tested, 1.7% active;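 active = mean replicate activation of at least 50% with a set share of replicates each reaching 50%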
Lipid droplet: hepatic lipid droplet formation modulation; AML12 mouse hepatocytes, oleate lipid droplets, BODIPY imaging; AID 1656; 240,000 tested, 0.4% active; inhibition, % at 6.5 µM;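 active = lipid droplet intensity inhibited by at least 50%, with more than 500 cells counted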
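Test system: AML12 hepatocytes (mouse); reagent: oleate loading, 100 µM; dosing: one dose, 6.5 µM compound; incubation: overnight exposure; signal: fluorescence imaging, 20x objective, two fields per well; read-out basis: % inhibition of corrected integrated BODIPY droplet signal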
HSF1 inh: HSF1 inhibition; NIH3T3-HGL HSE-luciferase, MG132-induced, luminescence 8 h; hits give low values; activity change, negative = inhibition, % at 7.5 µM (by protocol); 300,000 tested, 0.77% active; AID 2098;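 active = more than half of replicate wells show activity change below -50%, luminescence cut by over half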;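 note: luciferase reports HSF-1 transcriptional activity via heat shock element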
CHT block: inhibitors of human choline transporter CHT; Q9GZV3; CHT-expressing cells, membrane potential dye, choline response; hits give low values; B-score at 10 µM; 310,000 tested, 0.86% active; AID 488975;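 active = B-score over 3 SD under the library average, and starting fluorescence ratio not unusually high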;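 note: choline stimulus applied at its EC90 after an EC20 pre-addition; B-score computed on integrated fluorescence ratio after choline addition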
PHOSPHO1 block: PHOSPHO1 (human) inhibition; inhibition, % at 13.3 µM; recombinant PHOSPHO1, absorbance phosphatase assay; Q8TCT1; 290,000 tested, 1.1% active; in the data active = inhibition above about 60%
Target sequence (Q8TCT1 whole entry, looked up): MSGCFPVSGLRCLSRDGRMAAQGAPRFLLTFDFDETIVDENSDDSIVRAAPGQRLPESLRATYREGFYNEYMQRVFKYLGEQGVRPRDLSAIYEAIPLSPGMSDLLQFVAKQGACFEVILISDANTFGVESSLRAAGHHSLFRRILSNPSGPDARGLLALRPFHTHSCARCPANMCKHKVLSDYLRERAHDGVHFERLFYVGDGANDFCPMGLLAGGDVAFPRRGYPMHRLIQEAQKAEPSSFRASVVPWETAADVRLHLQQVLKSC
CHT PAM: allosterically activates the human high affinity choline transporter. CHT-expressing cells, membrane potential dye, choline EC20; hits give high values; LV-AA mutant CHT in HEK293 cells. B-score at 10 µM. AID 488977. 310,000 tested, 0.49% active. Q9GZV3;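 active = initial fluorescence not abnormally high and integrated response B-score, plate-corrected, over 3 SD above library mean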
Lipid drop inh: confirmation of inhibitors of hepatic lipid droplet formation; shares compounds with Lipid droplet; AML12 mouse hepatocytes, BODIPY lipid droplet imaging; droplets induced with 100 µM oleic acid; inhibition, % at 5.2 µM; 870 tested, 65% active; AID 463183;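 active = inhibition of lipid droplet metric at least 50%, with more than 300 cells in each of four replicates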
AML12 tox img: AML12 hepatocyte cytotoxicity (counter-screen). z-score at 5 µM. AML12 mouse hepatocytes, DAPI nuclear morphology cytotoxicity imaging; hits give high values; cells fed 100 µM oleate overnight. shares compounds with Lipid droplet. 870 tested, 3% active. AID 463200; in the data active = z-score above about 6.3;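 note: compound exposure lasted overnight at 37 °C before fixation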
AML12 tox conf: confirmation of cytotoxicity in AML12 mouse hepatocytes; shares compounds with Lipid droplet; AML12 mouse hepatocyte viability, ATP luminescence; cells loaded with 100 µM oleic acid; cytotoxicity, % at 50 µM; 530 tested, under 10 active; AID 463219;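 active = cytotoxicity above 50% in each of four replicates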;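 note: compound exposure lasted overnight at 37 °C before the ATP read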
Hits are given with their value; – = inactive; ? = inconclusive; · = not tested or not shown.

SMILES	HSF-1 act	Lipid droplet	HSF1 inh	CHT block	PHOSPHO1 block	CHT PAM	Lipid drop inh	AML12 tox img	AML12 tox conf
COc1ccc(N(C(=O)CCl)C(C(=O)NCCc2ccccc2)c2cccs2)cc1Cl (configuration not stated)	–	127	–	–	–	–	?	34	·
CCC(=O)Nc1cccc(NC(=S)NC(=O)c2ccc(Cl)cc2Cl)c1	–	–	–	–	–	–	·	·	·
Cc1noc(C)c1C(=O)Nc1ccc(F)cc1F	–	55.3	–	–	–	–	–	–	·
O=C(CSC1=NC2(CCCCCC2)N=C1c1ccccc1)Nc1ccc2c(c1)OCCO2	–	58.6	–	–	–	–	69.2	–	–
Cc1ccc2cc(/C=N/NC(=O)[C@H]3C[C@@H]3c3ccccc3)c(Cl)nc2c1	–	74.8	–	–	–	–	–	–	–
COc1cc([C@@H]2[C@H]3CN(C)CC=C3C(C#N)=C(N)C2(C#N)C#N)cc2c1OCO2	–	–	–	–	–	–	·	·	·
CC(=O)Nc1ccc(NC(=O)C(C)Sc2nnc(-c3cccs3)o2)cc1 (configuration not stated)	–	–	–	–	–	–	·	·	·
CCOC(=O)c1c(C)[nH]c(N=Nc2ccccc2C)c1C	–	68	–	–	–	–	106	–	–
COc1ccc(N=NC2C(=O)N(c3ccccc3)N=C2C)cc1 (configuration not stated)	–	52.5	–	–	–	–	101.7	–	–
O=c1c2ccccc2nc(SCc2ccc([N+](=O)[O-])cc2)n1CCCO	–	–	–	–	–	–	·	·	·
Cc1cc(C)n(-c2nc(N(c3ccccc3)c3ccccc3)nc(-n3nc(C)cc3C)n2)n1	–	57.3	–	–	–	–	69.0	–	92.9
Cc1csc(NC(=O)Cc2ccc(F)cc2)n1	–	–	–	–	–	–	·	·	·
CCOC(=O)CSc1nc2ccccc2c(=O)n1Cc1ccco1	–	·	–	–	–	–	·	·	·
CCOC(=O)C1CCN(C(=O)C2(NC(=O)Nc3ccccc3Cl)CCCCC2)CC1	–	72.9	–	–	–	–	101.3	–	–
COc1ccccc1-c1nnc(SC)n1C	–	–	–	–	–	–	·	·	·
O=S1(=O)N=C(Oc2cccc3ccccc23)c2ccccc21	–	65.8	–	–	–	–	–	–	·
CCOc1ccccc1-c1cc(C(=O)N/N=C/c2ccc(O)c(OC)c2)c2ccccc2n1	–	50.1	–	–	–	–	72.0	–	–
CCOc1ccc(CCNC(=O)Nc2ccccc2C)cc1OCC	–	103.7	–	–	–	–	101.5	–	–
COC(=O)Cc1ccc(NC(=S)NCCSc2ccc(Cl)cc2)cc1	–	–	–	–	–	–	·	·	·
CCOC(=O)N1CCN(C(=O)c2ccc(CS(=O)(=O)c3ccc(OC)cc3)o2)CC1	–	–	–	–	–	–	·	·	·
N#C/C(=C/c1ccc(F)cc1)c1nc(CCN2C(=O)c3ccccc3C2=O)cs1	–	–	–	–	–	–	·	·	·
Cc1ccc(N2C(N)=C(C#N)C(c3cc(CN4CCOCC4)cs3)C3=C2CC(C)(C)CC3=O)cc1 (configuration not stated)	–	75.0	–	–	–	–	86.8	–	–
Cc1cccn2c(=O)c(C=Nc3ccccc3)c(NCCO)nc12	–	·	–	–	–	–	·	·	·
O=C(O)Cc1c[nH]c2cccc(O)c12	–	–	–	–	–	–	·	·	·
COc1ccc(CC(=O)OCC(=O)N2N=C(c3ccccc3)CC2c2ccc(OC)cc2)cc1 (configuration not stated)	–	82.3	–	–	–	–	107.0	–	·
SMILES	HSF-1 act	Lipid droplet	HSF1 inh	CHT block	PHOSPHO1 block	CHT PAM	Lipid drop inh	AML12 tox img	AML12 tox conf
Cn1cccc1/C=C1\SC(=S)N(NC(=O)c2ccc(F)cc2)C1=O	·	–	·	–	–	–	·	·	·
Cc1ccc(OCC(=O)NCc2ccc3c(c2)OCO3)c([N+](=O)[O-])n1	–	57.9	–	–	–	–	–	–	·
Cc1cc(NC(=O)c2cccc3ccccc23)cc(C)c1OCC(=O)N1CCOCC1	–	61	–	–	–	–	88	–	–
COc1ccccc1Nc1ccc(NS(=O)(=O)c2ccc(C(C)=O)cc2)cc1	?	99.2	–	–	–	–	93.7	–	·
C[N+]1(CCCCSc2ccc(O)cc2)CCCCC1	–	–	–	–	–	–	·	·	·
CCOc1ccc(CCNC(=O)Cn2cccc2C(=O)c2ccccc2C)cc1OCC	–	100.7	–	–	–	–	109.1	–	–
CC1CCc2nc(NC(=O)C3CCCO3)sc2C1 (configuration not stated)	–	–	–	–	–	–	·	·	·
O=C(Nc1nccs1)C1CC(=O)N(c2ccc(F)cc2)C1 (configuration not stated)	–	–	–	–	–	–	·	·	·
O=C1/C(=N\S(=O)(=O)c2cccs2)C([n+]2ccc(CCCc3ccccc3)cc2)=C([O-])c2ccccc21	–	–	–	–	–	–	·	·	·
CCOc1ccccc1N1CCN(C(=O)NCc2ccc(C)cc2)CC1	–	65	–	–	–	–	–	–	–
O=C(/C=C/c1ccc(Cl)cc1)NC(=S)Nc1ccc(NC(=O)c2ccco2)cc1	64.3	56.9	–	–	–	–	–	–	·
COC(=O)CSc1ccc2nnc(-c3ccc(OC)c(OC)c3)n2n1	–	–	–	–	–	–	·	·	·
COc1ccc(C2C(C(C)=O)=C(C)N=c3s/c(=C\c4ccc5c(c4)OCO5)c(=O)n32)c(OC)c1 (configuration not stated)	–	·	–	–	·	–	·	·	·
COc1ccccc1NC(=O)C1CCN(C(=O)NCc2ccccc2)CC1	–	51	–	–	–	–	80	–	–
CCOC(=O)C1CCN(C(=O)C2(NC(=O)Nc3ccccc3C)CCCCC2)CC1	–	81.3	–	–	–	–	98.0	–	–
Cc1ccc(C)c(N2CCN(C(=O)CCC(=O)N3CCOc4ccc(Cl)cc43)CC2)c1	–	–	–	–	–	–	·	·	·
Cc1ccc(N2C(N)=C(C#N)C(c3ccsc3)C3=C2CC(C)(C)CC3=O)cc1 (configuration not stated)	–	·	–	–	–	–	·	·	·
CC1CC(C)CN(C(=O)Nc2ccccc2F)C1 (configuration not stated)	–	–	–	–	–	–	·	·	·
C/C(=N\NC(=O)c1cccc2ccccc12)c1ccccn1	–	–	–	·	·	·	·	·	·

Assay outcomes as filed in PubChem BioAssay.
